Assay outcomes: PubChem, Broad Institute
Vif inh: HIV Vif self-association inhibitors, primary screen, imaging, HEK293T, single point | inhibition, % at 7.49 µM | 0.35% of 340,000 active | AID 602346, 2012 | HEK293T cells, Vif self-association by quenched fluorescence, 24 h; in the data active means inhibition above about 50%, passing the limit was not always enough
C2C12 statin: suppressors of statin myotoxicity in C2C12 myotubes, primary screen, cell-based, single point, plate reader; AID 602340, 2012; 0.78% of 330,000 active; C2C12 myotubes + simvastatin, ATP luminescence, 48 h; scaled: DMSO 0, geranylgeraniol control 100; rescue of ATP level, % at 7.49 µM;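 active means mean ATP rescue above about 67%, or every replicate alone reaching that limit, limit read from the data, passing the limit was not always enough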;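 further: myotubes were challenged with 10 µM simvastatin during compound exposure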
SR-BI DiI-HDL act: activators of SR-BI mediated DiI-HDL uptake, primary screen, ldlA[mSR-BI] CHO cells, DiI fluorescence; 3 h; 100 = double the neutral-control signal; AID 504775, 2011; activation, % at 12.5 µM; 0.096% of 320,000 active;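 active means mean replicate activation of at least 60% and every replicate at or above 60%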;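 further: 0% = median plate neutral-control signal and 100% = twice that signal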
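Material: SR-BI-overexpressing, LDLR-lacking CHO cells | Dosing: Single compound concentration, delivered by pin transfer | Probe or stimulus: Labelled HDL, 10 µg/mL | Signal: Bottom-read cell fluorescence after medium removal, ex 550/em 595 nm | Schedule: 3 h, 37 °C | Evaluation: HDL uptake via cellular fluorescence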
SR-BI DiI inh: inhibitors of SR-BI mediated HDL lipid uptake, primary screen, ldlA[mSR-BI] cells, fluorescence, single point; Scavenger receptor class B member 1 (Mus musculus), Q61009; 0.96% of 320,000 active; ldlA[mSR-BI] CHO cells, DiI-HDL uptake fluorescence, 3 h; inhibition, % at 12.5 µM;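 active means mean replicate inhibition of at least 70% and a set share of replicates each scoring 70 or more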;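 further: 0% = median of neutral control wells and 100% = median of positive control wells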
Target sequence (Q61009 whole entry, looked up): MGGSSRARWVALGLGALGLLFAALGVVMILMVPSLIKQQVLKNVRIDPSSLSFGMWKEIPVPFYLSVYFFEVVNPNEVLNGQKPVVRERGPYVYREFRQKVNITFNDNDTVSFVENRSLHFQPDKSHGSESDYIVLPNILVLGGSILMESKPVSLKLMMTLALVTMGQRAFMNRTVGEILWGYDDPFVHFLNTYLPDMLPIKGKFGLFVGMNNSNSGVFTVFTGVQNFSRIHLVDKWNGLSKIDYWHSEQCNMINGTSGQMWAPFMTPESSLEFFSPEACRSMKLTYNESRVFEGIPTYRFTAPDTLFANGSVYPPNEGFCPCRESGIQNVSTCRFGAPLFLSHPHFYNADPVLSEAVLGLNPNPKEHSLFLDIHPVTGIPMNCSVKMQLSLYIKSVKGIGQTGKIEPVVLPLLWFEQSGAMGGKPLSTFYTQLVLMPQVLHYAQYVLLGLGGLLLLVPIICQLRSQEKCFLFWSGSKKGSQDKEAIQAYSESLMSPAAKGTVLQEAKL
* = called active by the depositor; ? = inconclusive; . = no result shown. A selection: hits, their analogues and other compounds. The true share with any hit is near 1.7%.

SMILES	Vif inh	C2C12 statin	SR-BI DiI-HDL act	SR-BI DiI inh
COc1ccc(-n2c(=O)/c(=C\c3cccs3)s/c2=C(/C#N)C(=O)NCCN2CCOCC2)cc1	0	4	5	-5
N#Cc1c(/N=C/c2cc(Br)cs2)sc2c1CCC2	23	68*	0	0
O=C(CN1CC[n+]2c(-c3cccs3)csc21)c1ccc(-c2ccccc2)cc1	-8	.	-77	77*
Cc1noc(C)c1NC(=O)N(C)C[C@@H]1Oc2ccc(NC(=O)Nc3ccccc3)cc2CC(=O)N([C@@H](C)CO)C[C@H]1C	.	-12	.	.
Cc1ccc(NC(=O)/C=C/c2ccc(S(=O)(=O)N3CCOCC3)cc2)cc1S(=O)(=O)N(C)C	20	-33	-86	86*
CN1C(=O)/C(=C/c2ccccc2F)Sc2ccc(C(=O)NCC3CCCO3)cc21 (configuration not stated)	-1	3	-70	?
Cc1ccccc1-c1nc(CN2CCC(C(=O)NCc3cccnc3)CC2)c(C)o1	5	99*	39	-39
CCCNC(=O)C[C@H]1C[C@H]2c3cc(NS(=O)(=O)c4cccc(OC)c4)ccc3O[C@H]2[C@H](CO)O1	.	-3	.	.
CC(C)NC(=O)N(C)C[C@@H]1Oc2ncc(C#CC3CCCC3)cc2C(=O)N([C@H](C)CO)C[C@H]1C	.	2	.	.
COc1ccc(-c2nc(CS(=O)(=O)CC(=O)NCCc3ccc(C)cc3)c(C)o2)cc1	3	-1	.	99*
CC(CN1CCOCC1)(NS(=O)(=O)c1ccccc1)c1ccccc1 (configuration not stated)	-3	20	-8	8
CCn1c(C)nc2cc(C(=O)NN=C(C)c3ccc(C#N)cc3)ccc21	1	2	-18	18
O=C(N[C@@H]1CC[C@@H](CCNC(=O)C2CCOCC2)O[C@@H]1CO)c1ccccn1	.	-1	.	.
COc1ccc(NC(=O)N(C)C[C@@H]2Oc3ccc(NC(=O)Nc4ccc5c(c4)OCO5)cc3C(=O)N([C@@H](C)CO)C[C@H]2C)cc1	.	-74	.	.
O=C(C[C@H]1CC[C@H](NC(=O)c2cccnc2)[C@@H](CO)O1)NCc1ccc(Cl)c(Cl)c1	.	6	.	.
O=C(C[C@@H]1CC[C@H]2[C@@H](COC[C@@H](O)CN2Cc2cccc(F)c2)O1)NCc1ccncc1	.	10	.	.
CC(=O)C(C(c1ccccc1)N1CCOCC1)N1CCOCC1 (configuration not stated)	27	-2	14	-14
N#Cc1ccccc1/C=N/Nc1nc(-c2ccccc2)c2cc(Br)ccc2n1	-13	99*	-63	63
CCOC(=O)c1c(C)oc2ccc(OCC(=O)C(C)(C)C)cc12	-2	144*	-15	15
COc1ccc2oc(=O)cc(CN3CCN(Cc4ccc(OC)c(OC)c4OC)CC3)c2c1	-6	123*	-34	34
Cc1cccc(N(CC(=O)Nc2ccc(CC#N)cc2)S(C)(=O)=O)c1	34	.	-10	10
O=C(c1ccccc1F)N(Cc1ccc2c(c1)OCO2)Cc1cc2cc3c(cc2n2nnnc12)OCO3	-8	39	.	72*
CCOC(=O)C1=C(COC(=O)/C=C/c2ccc(OCC)c(OC)c2)NC(=O)NC1C (configuration not stated)	1	.	-83	83*
CCOC(=O)Cn1c(=O)c2c(nc3n2CCN3Cc2ccccc2)n(C)c1=O	-5	134*	8	-8
CC(=O)Cn1c(C(F)(F)F)nc2ccccc21	-9	5	8	-8
SMILES	Vif inh	C2C12 statin	SR-BI DiI-HDL act	SR-BI DiI inh
Cc1ccc(C(C(=O)NCc2ccc(F)cc2)N(Cc2ccco2)C(=O)c2snc(C(N)=O)c2N)o1 (configuration not stated)	58*	-6	.	.
COc1ccc(C2C(Oc3ccccc3)C(=O)N2c2cc(C)ccc2C)cc1OC (configuration not stated)	4	73*	4	-4
Cc1ccc(Nc2cc(=O)[nH]c(=O)[nH]2)c(C)c1	-7	121*	27	-27
CC(C)OCCCN1C(=O)c2[nH]nc(-c3ccccc3O)c2C1c1cccc(Cl)c1 (configuration not stated)	0	.	-72	72*
Cc1ccc(S(=O)(=O)N(C)C[C@@H]2Oc3ncc(C#Cc4cccc(F)c4)cc3C(=O)N([C@H](C)CO)C[C@@H]2C)cc1	.	100*	.	.
COc1cc(OC)c(-c2sc(Nc3ccccc3)n[n+]2-c2ccc(F)cc2)cc1OC	-3	-9	-10	10
Cc1nn(-c2ccccc2)c(C)c1/C=N/NC(=O)c1cc(-c2ccc(Cl)s2)[nH]n1	-15	-16	-53	53
COc1ccc(S(=O)(=O)N(CCCN2CCOCC2)Cc2ccc(OC)c(OC)c2)cc1	0	94*	27	-27
CCc1ccc(NC(=O)CSc2nnc(CC)c(CC)n2)cc1	-4	.	16	-16
CC(C(=O)c1ccccc1)n1c(N2CCOCC2)nc2c1c(=O)n(C)c(=O)n2C (configuration not stated)	.	5	63*	-63
Cc1cc2ncn(/N=C/c3cccnc3)c2cc1C	.	-7	-14	14
COCC(=O)N(C)C[C@H]1Oc2ncc(-c3ccc(F)cc3)cc2C(=O)N([C@@H](C)CO)C[C@@H]1C	.	-5	.	.
O=C(N[C@@H]1CC[C@@H](CCn2cc(C3(O)CCCC3)nn2)O[C@@H]1CO)C1CCOCC1	.	6	.	.
C/C(=N\NC(=O)c1nnn(-c2nonc2N)c1-c1ccccc1)c1ccccc1O	18	-25	-86	86*
Cc1cc(-c2nc3ncccc3o2)ccc1N	32	100*	3	-3
C[C@H](N)c1nnc(SCC(=O)c2ccc(Cl)cc2)o1	0	119*	19	-19
Cc1ccc(-c2nnc(N3CCC(C)CC3)c3ccccc23)cc1	-2	.	-66	66
Cc1[nH]n(-c2ccccc2)c(=O)c1N=Nc1ccccc1O	1	.	-119	119*
COc1ccc(S(=O)(=O)N2c3cc(Cl)ccc3Oc3nc4ccccc4nc32)cc1	58*	.	-6	6
Cc1ccccc1NC(=O)NCCc1nc2ccccc2[nH]1	12	3	1	-1
CC(Sc1nc(N)cc(=O)[nH]1)C(=O)Nc1sc2c(c1C#N)CCCC2 (configuration not stated)	-20	.	4	-4
CCCN(CCC)c1ccc(CC(=O)NC(C)Cc2ccccc2)cc1 (configuration not stated)	4	.	14	-14
Cc1noc(C)c1S(=O)(=O)N(C)C[C@H]1Oc2ccc(NC(=O)NC3CCCCC3)cc2CC(=O)N([C@@H](C)CO)C[C@@H]1C	.	7	.	.
COc1ccc(NC(=O)CCCNC(=O)Cn2cnc3sc(C)c(C)c3c2=O)cc1Cl	-4	4	.	.
COc1ccc(/C(C)=N/N2C(=O)c3ccccc3NC2c2ccc(O)c(OC)c2)cc1 (configuration not stated)	-1	9	-4	4
